Screening data deposited in PubChem by several laboratories.
Only some compounds are listed: those with a hit (about 2.9% of all), similar ones and a draw of the others.
SENP8 block-1: blocks human SENP8 cleavage of Nedd8 substrate; Q96LD8; inhibition, % at 20 µM; recombinant SENP8, Nedd8 substrate fluorescence; 360,000 compounds, 0.64% hits; in the data active means inhibition mostly above about 40%, no sharp cut-off; inactive means mostly below about 27%
Target sequence (Q96LD8 whole entry, looked up): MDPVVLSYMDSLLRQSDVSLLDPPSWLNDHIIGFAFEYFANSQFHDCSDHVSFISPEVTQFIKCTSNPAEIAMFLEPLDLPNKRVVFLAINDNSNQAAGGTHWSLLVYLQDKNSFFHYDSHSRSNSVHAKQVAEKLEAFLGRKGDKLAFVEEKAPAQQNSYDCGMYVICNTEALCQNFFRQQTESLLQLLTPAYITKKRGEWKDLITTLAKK
SENP7 block: inhibitors of human SENP7 protease; Q9BQF6; recombinant SENP7, Z-RLRGG-aminoluciferin luminescence, 40 min; inhibition, % at 5 µM; 330,000 compounds, 1.5% hits; AID 434973;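 active means inhibition above about 50% at the single test dose, limit read from the data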
SENP1 FRET inh: blocks the human SENP1 SUMO protease catalytic domain | 360,000 compounds, 0.21% hits | inhibition, % at 10 µM | recombinant SENP1 catalytic domain, CyPet-SUMO1-YPet FRET cleavage | Q9P0U3;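 active means inhibition at least 30% at 10 µM, raw YFP signal under a set limit, fluorescence ratio 0.5 to 1.5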
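System: Recombinant human SENP1 catalytic domain, His6-tagged | Incubation: Enzyme reaction for 50 min at room temperature, dark | Medium: Tris pH 8 with BME, BSA, NP40 and catalase | Also added: 25 nM SUMO1 FRET substrate | Compound: 10 µM single point, 0.5% DMSO | Measured by: FRET fluorescence in CFP and YFP emission channels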
HSP90 refold inh: blocks HSP90-mediated luciferase refolding in reticulocyte lysate; inhibition, % at 5.6 µM; 290,000 compounds, 0.91% hits; Rabbit reticulocyte lysate, luciferase refolding luminescence, 3 h; AID 1789;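 active means inhibition above the screen-wide mean plus 3 SD, computed separately per campaign, cut at about 16% in these data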;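 further: inhibitors lower the luminescence because luciferase stays unfolded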
SENP8 block-2: inhibitors of human SENP8 protease | Q96LD8 | purified SENP8, Z-RLRGG-aminoluciferin cleavage, luminescence | inhibition, % at 10 µM | 330,000 compounds, 1.2% hits | AID 2540; in the data active means inhibition above about 50%
SENP6 block: inhibitors of human SENP6 protease. Q9GZR1. Recombinant SENP6 catalytic domain, aminoluciferin luminescence. inhibition, % at 10 µM. 330,000 compounds, 1.8% hits. AID 2599;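 active means inhibition above about 50% at the single tested dose, limit read from the data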
SENP8 confirm: confirmation of human SENP8 protease inhibitors; Recombinant SENP8, Z-RLRGG-aminoluciferin luminescence, 60 min; inhibition, % at 12.5 µM; shares compounds with SENP7 block; AID 488912; 6,200 compounds, 40% hits;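 active means mean inhibition across replicates above about 50%, limit read from the data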
SENP6 conf: confirmation of human SENP6 protease inhibitors; recombinant SENP6, Z-RLRGG-aminoluciferin luminescence; inhibition, % at 12.5 µM; 6,200 compounds, 58% hits; shares compounds with SENP7 block
SENP7 conf: confirmation of human SENP7 protease inhibitors; 6,200 compounds, 69% hits; AID 488917; recombinant SENP7, Z-RLRGG-aminoluciferin luminescence, 40 min; inhibition, % at 12.5 µM; shares compounds with SENP7 block
Casp3 select: selectivity test for SENP inhibitors: human caspase-3 inhibition; purified caspase-3, Z-DEVD-aminoluciferin luminescence, 60 min; shares compounds with SENP7 block; inhibition, % at 12.5 µM; 6,200 compounds, 60% hits;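 active means mean inhibition above about 50%, limit read from the data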
Target sequence (P42574 28-227 limits assumed): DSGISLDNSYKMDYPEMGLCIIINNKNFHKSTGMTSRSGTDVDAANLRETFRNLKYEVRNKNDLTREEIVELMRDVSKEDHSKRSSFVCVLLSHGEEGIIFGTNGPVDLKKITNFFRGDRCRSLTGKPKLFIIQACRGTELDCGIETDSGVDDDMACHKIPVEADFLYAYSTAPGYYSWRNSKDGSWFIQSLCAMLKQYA
SENP luc ctr: interferes with luciferase luminescence in SENP counter-screen | 6,200 compounds, 39% hits | inhibition, % at 12.5 µM | Pre-incubated SENP8/Z-RLRGG-aminoluciferin, luciferase luminescence interference | shares compounds with SENP7 block;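 active means mean inhibition above about 50% when retested at one dose, limit read from the data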
Numbers stand for hits; – = inactive; · = no result given.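 How the source made its calls, unless noted: active means mean inhibition above about 50% in the one-dose retest (limit read from the data); inactive means the rest.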

SMILES	SENP8 block-1	SENP7 block	SENP1 FRET inh	HSP90 refold inh	SENP8 block-2	SENP6 block	SENP8 confirm	SENP6 conf	SENP7 conf	Casp3 select	SENP luc ctr
O=c1cc(-c2ccccc2)oc2ccc(Br)cc12	–	72.5	–	·	–	–	–	–	–	–	–
COc1ccc(-c2cn3cc(C)ccc3n2)cc1OC	–	–	–	–	–	57	68	65	90	89	78
O=C(Nc1ccc2c(c1)OCO2)c1cc(C2CCCN(C(=O)CCc3ccccc3)C2)on1 (stereo not given)	–	·	–	·	·	·	·	·	·	·	·
CCCCC1CCC(c2nc(-c3ccccn3)no2)CC1 (stereo not given)	–	–	–	–	54.2	71.5	–	–	–	–	–
Cc1ccnc(NS(=O)(=O)c2ccc(NC(=O)C(C)(C)C)cc2)n1	–	–	–	–	–	88.6	–	–	–	–	–
O=C(Nc1ccccc1C(F)(F)F)c1cc(-c2ccco2)on1	–	–	–	–	–	–	·	·	·	·	·
O=C(COC(=O)c1ccccc1NCCO)Nc1cc(C(F)(F)F)ccc1N1CCOCC1	–	–	–	–	–	–	·	·	·	·	·
Cc1ccc(-c2noc(-c3ccccc3F)n2)cc1	–	97	–	–	76	96	73	95	101	85	68
Cc1cc(C)n(CCCNC(=O)c2ccco2)n1	–	–	–	·	–	–	·	·	·	·	·
CC(=O)Oc1ccc2oc(/C=C/N(C)C)c([N+](=O)[O-])c2c1	–	–	–	–	–	–	·	·	·	·	·
C/C(=N\NC(=O)c1c(Br)c(C)nn1C)c1ccc(NC(=O)c2ccoc2C)cc1	–	–	–	–	–	–	·	·	·	·	·
CCC(=O)c1ccc(OCC(=O)OCC(=O)N(CCC#N)c2ccc3c(c2)OCCO3)cc1	–	–	–	·	–	–	·	·	·	·	·
O=C(Nc1ccc2sccc2c1)c1ccc(Cl)s1	–	86	–	–	–	71	–	–	88	50	–
Nc1c(Cl)cc2c(c1Br)Cc1ccccc1-2	–	·	–	·	·	·	·	·	·	·	·
N#Cc1c(/N=C/c2cc3ccccc3s2)sc2c1CCC2	–	–	–	–	–	–	·	·	·	·	·
CSc1ncccc1C(=O)OCc1ccccc1F	–	–	–	–	50	72	53	55	79	51	56
Cc1nc(-c2cc(-c3ccc(Cl)cc3)no2)cs1	–	92	–	–	68	76	–	–	–	–	–
CC(NC(=O)COC(=O)/C(=C/c1cccs1)c1cccs1)c1ccccc1 (stereo not given)	–	–	–	–	–	–	·	·	·	·	·
COC(=O)C1CSC(C(=O)OC)N1C(=O)CN1CCN(c2ccccc2)CC1 (stereo not given)	–	–	–	–	–	–	·	·	·	·	·
Cc1ccc(S(=O)(=O)Nc2ccc3nc(C)sc3c2)cc1	–	–	–	–	–	–	·	·	·	·	·
O=C(c1ccccc1)c1cnc(-c2ccccc2)s1	–	96	–	–	89	93	54	–	73	62	–
O=C(CN1C(=O)C2(OCCCO2)c2ccccc21)NCc1ccccc1	–	52	–	–	–	–	–	–	–	–	–
CCN(CC)Cc1c(C(=O)N/N=C/c2cccs2)nnn1-c1nonc1N	–	–	–	–	–	–	·	·	·	·	·
COc1cccc(/C=N/NC(=O)c2ccoc2C)c1	–	88	–	–	82	91	89	87	98	95	86
CC(C)Cn1c(N)c(C(=O)NCC2CCCO2)c2nc3ccccc3nc21 (stereo not given)	–	–	–	–	76	76	–	–	–	–	–
Cc1ccc(-c2ccc(C(=O)O)c(C)n2)cc1	–	–	–	–	–	–	·	·	·	·	·
